Shown are actives, neighbours in structure and some others; about 1.7% of the full set was active somewhere.
PP5 inh: PP5 phosphatase inhibitors, primary screen, biochemical, fluorescence; Serine/threonine-protein phosphatase 5 (Homo sapiens), P53041; purified PP5c, OMFP substrate fluorescence; inhibition, % at 6.7 µM; hit rate 0.18% among 320,000;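 active = inhibition above the campaign's mean inhibition across all tested compounds plus 3 SD, cut at about 9.5% in these data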
HTR2A ag: mouse Htr2a agonists via beta-arrestin recruitment, primary screen, cell-based, luminescence; 5-hydroxytryptamine receptor 2A (Mus musculus), P35363; CHO-K1 mHTR2A beta-arrestin complementation; percent of 30 µM serotonin response; activation, % at 7.6 µM; hit rate 0.66% among 360,000;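 active = activation above a run cutoff, the mean activation of all tested compounds plus 3 SD, cut at about 14% in these data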
Target sequence (P35363 whole entry, looked up): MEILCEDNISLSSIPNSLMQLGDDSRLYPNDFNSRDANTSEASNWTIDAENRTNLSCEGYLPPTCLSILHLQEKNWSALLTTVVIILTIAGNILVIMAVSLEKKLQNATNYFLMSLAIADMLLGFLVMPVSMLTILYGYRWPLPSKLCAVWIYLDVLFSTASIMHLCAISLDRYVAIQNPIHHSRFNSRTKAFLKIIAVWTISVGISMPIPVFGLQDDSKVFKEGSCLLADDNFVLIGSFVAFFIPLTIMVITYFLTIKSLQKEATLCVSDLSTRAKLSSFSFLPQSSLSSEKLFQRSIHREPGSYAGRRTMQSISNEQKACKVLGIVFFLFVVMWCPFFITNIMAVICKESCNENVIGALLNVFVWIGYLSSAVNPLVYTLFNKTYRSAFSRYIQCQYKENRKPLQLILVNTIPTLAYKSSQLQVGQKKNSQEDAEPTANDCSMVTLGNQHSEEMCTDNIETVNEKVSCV
PP1 counter: PP1-alpha phosphatase inhibitors, primary screen, counter-screen for PP5 inhibitor project, biochemical, fluorescence, OMFP substrate, single point. Serine/threonine-protein phosphatase PP1-alpha catalytic subunit (Homo sapiens), P62136. purified PP1alpha. inhibition, % at 6.7 µM. hit rate 0.9% among 320,000. AID 2235, 2010;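 active = inhibition above the mean inhibition of all tested compounds plus 3 SD, computed separately for each screening campaign, cut at about 15% in these data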
T cell HTS: modulators of CD8 T cell-vesicle binding, primary screen, mouse 2C CD8+ T cells, flow cytometry; 2C CD8+ T cell-vesicle binding; stronger effect = lower value; AID 2052, 2009; response (vesicle binding), % at 7 µM; hit rate 0.068% among 330,000;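 active = response, share of CD8 T cells binding vesicles, and their 90th percentile fluorescence all below set limits, cut at about 80% in these data, passing the limit was not always enough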;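 note: values below 100% mean blocked vesicle binding to the CD8+ T cells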
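Material: 2C TCR transgenic mouse naive CD8+ T cells, MACS-purified. Also added: QL9-charged Drosophila Ld/ICAM-1/B7-1 vesicles. Timing: binding 1.5 h at 37 °C. Measured by: high-throughput flow cytometry with anti-B7-1 and anti-CD8 staining. Read-out: percent CD8+ FL2 mean versus row control. Controls: Unloaded micro-vesicles (low), QL9 vesicles with 0.7% DMSO (high).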
JMJD2C inh: inhibitors of GASC-1 histone demethylase, primary screen, biochemical, fluorescence, DELFIA europium; GST-JMJD2C(1-420) H3K9me3 demethylation; inhibition, % at 2.35 µM; Lysine-specific demethylase 4C (Homo sapiens), Q9H3R0; hit rate 0.069% among 330,000;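 active = more than half of a compound's replicate wells show inhibition beyond 50%, single wells judged on their own value; inconclusive = some, but no more than half, of replicates pass 50% inhibition; inactive = no replicate passes 50% inhibition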;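 note: signal counts dimethyl H3K9 product captured on neutravidin plate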
PP1 inh confirm: PP1 phosphatase inhibitors, confirmation, biochemical, fluorescence, OMFP substrate, triplicate | shares compounds with PP1 counter | purified PP1alpha | inhibition, % at 6.7 µM | hit rate 52% among 1,900 | AID 2358, 2010;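 active = mean PP1 inhibition above a set limit taken from the earlier primary screen, cut at about 15% in these data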
PP5 inh counter: PP5 phosphatase inhibition by PP1 hits, confirmation, counter-screen for PP1 inhibitor project, biochemical, fluorescence, triplicate; shares compounds with PP1 counter; inhibition, % at 6.7 µM; hit rate 4% among 1,900; purified PP5c, OMFP fluorescence; AID 2360, 2010;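 active = mean PP5 inhibition over triplicate wells above about 9.5% taken from the earlier PP1 screen, limit read from the data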
OPRM1 ag: OPRM1 agonists via beta-arrestin recruitment, confirmation, counter-screen for mouse HTR2A agonist project, cell-based, luminescence, single concentration; U2OS OPRM1 beta-arrestin PathHunter; DMSO 0%, DAMGO 9.3 µM 100%; activation, % at 9.3 µM; shares compounds with HTR2A ag; hit rate 5.3% among 2,300; AID 624380, 2012;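 active = mean activation above the mean of DMSO-only wells plus 3 SD, cut at about 0.5% in these data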
HTR2A ag conf: mouse HTR2A agonists, beta-arrestin recruitment, confirmation, cell-based, luminescence, CHO-K1 PathHunter, triplicate | shares compounds with HTR2A ag | DMSO 0%, 30 µM serotonin 100% | activation, % at 7.6 µM | hit rate 19% among 2,300;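 active = mean activation across triplicates above the hit threshold derived in the original primary screen, cut at about 15% in these data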
Of the large screens only hits and unclear results are named; the others gave an inactive call (follow-up assays come after a bar, where shown).

O=c1[nH]c(O)c(/C=C2\C=Nc3ccc(OCc4ccccc4)cc32)c(=O)[nH]1	PP1 counter 19.4 | PP1 inh confirm 24.2 | PP5 inh counter inactive
Cc1nccc2c1[nH]c1ccc(Br)cc12	PP1 counter 20.9, JMJD2C inh inconclusive | PP1 inh confirm inactive | PP5 inh counter inactive
CCC(=NCc1cc(OC)cc(OC)c1)c1c(O)n(C)c(=O)n(C)c1=O	none
Cc1ccc2nc(C)n(-c3ccc(F)cc3)c(=O)c2c1	none
COc1cccc(CCNCc2c(F)cccc2F)c1	HTR2A ag 20.8 | OPRM1 ag inactive | HTR2A ag conf inactive
Clc1cccc(N2CCNCC2)c1	HTR2A ag 24.7, JMJD2C inh inconclusive | OPRM1 ag inactive | HTR2A ag conf inactive
CN1C[C@H](CO)C=C2c3cccc4[nH]cc(c34)C[C@H]21	HTR2A ag 30.2, PP1 counter 31.6 | PP1 inh confirm inactive | PP5 inh counter inactive | OPRM1 ag inactive | HTR2A ag conf 94.2
CC(NCc1ccccc1Cl)C(O)c1ccccc1 (stereo not given)	none
Cc1cc(O)c2c(c1)C(=O)C13C(=C2O)C(=O)[C@H]2[C@@H](O)[C@@H]1[C@H]1[C@H](O)[C@@H]3C(=O)C3=C(O)c4c(O)cc(C)cc4C(=O)C312 (stereo not given in full)	PP1 counter 39.9 | PP1 inh confirm 33.5 | PP5 inh counter inactive
COc1cccc(CNCCc2c[nH]c3ccccc23)c1	HTR2A ag 32.0 | OPRM1 ag inactive | HTR2A ag conf 34.3
CNCCc1ccc(O)c(O)c1	HTR2A ag 27.7 | OPRM1 ag inactive | HTR2A ag conf 161.2
COc1ccc2c(c1)[nH]c1c(C)nccc12	none (no result: JMJD2C inh)
CCOC(=O)C1=C(N)Oc2cc(C)oc(=O)c2C12C(=O)N1c3c(cc(OC)cc32)C(C)=CC1(C)C (stereo not given)	none (no result: T cell HTS)
CN(C)CC#CCOCCOCCC#N	none
CCOCCCNC(=O)CN1C2CCC1CC(O)(c1ccc(OC)cc1)C2 (stereo not given)	none
CC(=O)[C@@]1(O)CCC2C3CC=C4C[C@@H](O)CC[C@]4(C)C3CC[C@@]21C (stereo not given in full)	none (no result: PP5 inh, PP1 counter, JMJD2C inh)
Fc1ccccc1CNCCc1c[nH]c2ccccc12	HTR2A ag 18.9 | OPRM1 ag inactive | HTR2A ag conf 24.4
C#CCN1CCN(c2cccc(C(F)(F)F)c2)CC1	none
COc1cccc(CNCCc2ccc(F)cc2)c1	none
O=C(NN=Cc1ccc(N(CCCl)CCCl)cc1)c1cc(=O)[nH]c(=O)[nH]1	HTR2A ag 18.4 (no result: PP5 inh, PP1 counter, T cell HTS, JMJD2C inh) | OPRM1 ag inactive | HTR2A ag conf inactive
CC(NCc1ccc(Cl)c(Cl)c1)C(O)c1ccccc1 (stereo not given)	HTR2A ag 15.5 | OPRM1 ag inactive | HTR2A ag conf inactive
O=C1NC(=O)C2(Cc3c(nc4ccccn4c3=O)N3CCCCCC32)C(=O)N1Cc1ccccc1 (stereo not given)	none
